Data taken from the EternaBench riboswitch data.

Tested on: MS2 coat protein
Assay: apparent Kd, MS2 coat protein; higher = weaker binding; RNA-MaP array; FMN 200 µM where present
Outline: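 Two titrations, one without ligand and one with constant ligand, were run with SNAP-549-labelled MS2 coat protein from 0.7 or 1.5 nM, doubling to 3 µM. The targets were designs transcribed by stalled E. coli RNA polymerase on Illumina sequencing-chip clusters, in 100 mM Tris-HCl pH 7.5, 80 mM KCl, 4 mM MgCl2, BSA, DTT, yeast tRNA and Tween-20. The apparent Kd is the median of filtered per-cluster binding-curve fits, with green signal normalised to red-channel RNA signal and control-cluster median Fmax.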

[1] = designed as: OFF switch for flavin mononucleotide, no ligand
[2] = ligand present: flavin mononucleotide, designed as: OFF switch for flavin mononucleotide
[3] = designed as: ON switch for flavin mononucleotide, no ligand
[4] = ligand present: flavin mononucleotide, designed as: ON switch for flavin mononucleotide

Sequence | apparent Kd [1] [nM] | apparent Kd [2] [nM] | apparent Kd [3] [nM] | apparent Kd [4] [nM]
GGAUGACAAAGUCAUCCAAUACGAACAUGAGGAUCACCCAUGUAGGAUAUGCUUCUCAAAGAGAAGCAGAAGGACAUGUGUCUU | 28.7 | 158 |  | 
AAUUUACAUGAGGAUCACCCAUGUGAGGAUAUAUAUAUAUGUUUGUUAUUGCGUGUGUGUAGAAGGCGCGUGAU | 17.6 | 16.3 |  | 
UCAAAGCUAGGAUAUACAUGAGGAUCACCCAUGUUAUCACCCAUCGGGUCUUGCUUUUGUAGAAGGAGCAAUAA | 28.2 | 59.8 |  | 
ACGACGAAAGUCGAACGAUGUAGCAGAAGGACAUGAGGAUCACCCAUGUCAGCUGUAACAGCCAUGUAGGAUAUGCUACAUCGU | 4.29 | 5.41 |  | 
GUAGCUAUCGGAGGAUAUUCAUACCGGAAACGGACAUGAGGAUCACCCAUGUGGCGAAAGCCUUUGGAGAAGGCCGAUAGCUAC |  |  | 3.56 | 3.33
AAGGUGUUAGGAUAUCGUAGUUUGAGGCAGACGGGAUUUUGCGAGAAGGAACAUGAGGAUCACCCAUGUAGGAU | 27.2 | 30.4 |  | 
CGGUGACGUGUAGGAUAUGGCGAUGGGUUUUGGCCAGAAGGACAUGAGGAUCACCCAUGUGGUAGAGGGCUGGCGGCUGCCCGU | 13.6 | 57.5 |  | 
CUAGACUUAUCAGGAUAUCAUCGCGUGGAUUAACCCUGUGAUUACAUGAGGAUCACCCAUGUGCUUGAGAAGGGAUUACUAUUU | 28.8 | 114 |  | 
UUAAGGGACUGAGGAUAUACAUGAAUUAUGUUUGUAGAAGGCAGAUUGUUAGUUUAUUCACUAUACAUGAGGAUCACCCAUGUU | 25.1 | 20.6 |  | 
GCAGCACAGAUUUACAUGAGGAUCACCCAUGUCUAUUAAGAUGAGGAUAUGCUUCGAAUGAUGUUGCAGAAGGCAUUGUGCUGC |  |  | 10.9 | 6.6
GUGGAGUACGUAGGAUAUGUAGGAUAUUCCUACAUGAGGAUCACCCAUGUUAGCAUGGAAGAAGGACAGAAGGACGUGCUCCAG |  |  | 1180 | 15
ACAUAUAUUCGAGGAUAUCGGUGAUAAAUUUUACGAGAAGGCGAUAAAAGAUAUAAUCUUAUAGACAUGAGGAUCACCCAUGUA |  |  | 27.3 | 27.1
UAUAUAUAGUAAGGAUAUGUAAUAAUUUUAUAAACAGAAGGUACUGACAUGAGGAUCACCCAUGUUUUAGUGUGGGCAUGUAGA | 83.9 | 151 |  | 
UACAUUACUUAGAAGGGAUAUAUAUAAUUUUAAUCAGGAUAUAGAUACAGUACAACAUGAGGACAUGAGGAUCACCCAUGUAUU |  |  | 31.4 | 23.2
AGAGACUUGGGAGGAUAUGCCUGAUGGACACGGGCAGAAGGCCCAAACAUGAGGAUCACCCAUGUAUCUACGCCUUGAACGGGC |  |  | 236 | 17.7
GGCUCAUUGACAUUAAUGUGCAGACAGGAUAUCCACCGCGGUUCCUACAUGAGGAUCACCCAUGUGGAGAAGGGUCGCUAAUGG | 16.1 | 43.6 |  | 
GUGACGAAUGUAGGAUAUGCUGAGGAUAACUCAGCAGAAGGACAUGAGGAUCACCCAUGUAAUCCUAAUAAUAAAUAACGUCAC | 12.7 | 18.3 |  | 
GAAUUCGCAUGAGGAUAUGCUCCCGUUUCGGGAGCAGAAGGCAUGUCAUAAGACAUGAGGAUCACCCAUGUAGUUAAGAUUGAA |  |  | 196 | 11.3
GGAUGAUUAAUAGGAUAUUAUUUGUAAAAUGGUUAAGAAGGAUUAAUGAUUUAAACGACCAGAUACAUGAGGAUCACCCAUGUA |  |  | 24.4 | 21.9
GGUUGGCGAGGAUAUACAUGAGGAUCACCCAUGUGGUCCUGUGGCUGGUCAAAACUUUGUAGAAGGCGCGGGUC | 83.1 | 101 |  | 
GCAACGCUUGACAUGAGGAUCACCCAUGUUAGAUUGUUAUGUCAGGAUAUAGUCUAGAAACUAGACUAGAAGGGAUAUGUUGCU |  |  | 269 | 44.2
GGAUCCAACACAGGAUAUGCUGGACUUUGUCCAGCAGAAGGGUGAAGAACAUGAGGAUCACCCAUGUGGAUCCAUACAUUUAAU |  |  | 254 | 15.7
UUUGUUUGCGGAGGAUAUAUAAGUGGAUCACCCAUAGAAGGCCGAACAUGAGGAUCACCCAUGUUACAUGAGGAUCACCCAUGU | 45.8 | 51.5 |  | 
AGAAAGUCAGGAUAUCAGAAUAAGUCGAAAACGACUAGUAAUGAGAAGGGACAUGAGGAUCACCCAUGUAAGAA | 30.6 | 37.4 |  | 
AAUACUUAGUAAGGAUAUACUAGCGAUUAGCUUGUAGAAGGUACAGUCUUAUGUAUAACAUGUUAACAUGAGGAUCACCCAUGU |  |  | 67.2 | 35.1
GAGUAGUCAAAAGGAUAUUGAUUAUUGUAGGAUCAAGAAGGUUUUAACAUGAGGAUCACCCAUGUAGGACUAUUCCUGUGUAUC |  |  | 16.6 | 12.2
UCUCUUGGGCAAGGAUAUCCUGCGCGGUUCCGGUUCGUGUCUGUCACAUGAGGAUCACCCAUGUGGGAGAAGGUGCCUGCGGUU | 17.7 | 25.5 |  | 
UAUAUUUUUAUAGGAUAUGGAUAUGAUGCAUAUCCAGAAGGGUGAAUAUAAUAUUUUCUGUACAUGAGGAUCACCCAUGUUUAU |  |  | 235 | 72.2
